Like-named read-outs stand apart in the source and are kept apart here.
Experiments:
[1] = system: nuclear NF-κB; format: cell-based, human; conditions: concentration of 500 nM, THP-1 cells, R848 1 μg/mL, Figure S2
Method in brief: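 THP-1 cells were seeded at 2 × 10^6 cells/well and differentiated with PMA (100 ng/mL) for 24 h at 37 °C, 5% CO2. Medium was switched to unsupplemented RPMI, then R848 (1 μg/mL) plus test compound was added for 2 h. Nuclear fractions were extracted and quantified by BCA, run on 10% SDS-PAGE and blotted. Probed with anti-p65 (1:1000), then HRP anti-rabbit (1:10000), chemiluminescence. Lamin A/C was the nuclear control.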

[2] = target: T1, TLR7 (Homo sapiens, UniProt Q9NYK1); assay: TLR selectivity assay; format: cell-based; conditions: HEK-Blue hTLR7 cells, R848 1 μg/mL
T1 sequence (Q9NYK1 27-1049): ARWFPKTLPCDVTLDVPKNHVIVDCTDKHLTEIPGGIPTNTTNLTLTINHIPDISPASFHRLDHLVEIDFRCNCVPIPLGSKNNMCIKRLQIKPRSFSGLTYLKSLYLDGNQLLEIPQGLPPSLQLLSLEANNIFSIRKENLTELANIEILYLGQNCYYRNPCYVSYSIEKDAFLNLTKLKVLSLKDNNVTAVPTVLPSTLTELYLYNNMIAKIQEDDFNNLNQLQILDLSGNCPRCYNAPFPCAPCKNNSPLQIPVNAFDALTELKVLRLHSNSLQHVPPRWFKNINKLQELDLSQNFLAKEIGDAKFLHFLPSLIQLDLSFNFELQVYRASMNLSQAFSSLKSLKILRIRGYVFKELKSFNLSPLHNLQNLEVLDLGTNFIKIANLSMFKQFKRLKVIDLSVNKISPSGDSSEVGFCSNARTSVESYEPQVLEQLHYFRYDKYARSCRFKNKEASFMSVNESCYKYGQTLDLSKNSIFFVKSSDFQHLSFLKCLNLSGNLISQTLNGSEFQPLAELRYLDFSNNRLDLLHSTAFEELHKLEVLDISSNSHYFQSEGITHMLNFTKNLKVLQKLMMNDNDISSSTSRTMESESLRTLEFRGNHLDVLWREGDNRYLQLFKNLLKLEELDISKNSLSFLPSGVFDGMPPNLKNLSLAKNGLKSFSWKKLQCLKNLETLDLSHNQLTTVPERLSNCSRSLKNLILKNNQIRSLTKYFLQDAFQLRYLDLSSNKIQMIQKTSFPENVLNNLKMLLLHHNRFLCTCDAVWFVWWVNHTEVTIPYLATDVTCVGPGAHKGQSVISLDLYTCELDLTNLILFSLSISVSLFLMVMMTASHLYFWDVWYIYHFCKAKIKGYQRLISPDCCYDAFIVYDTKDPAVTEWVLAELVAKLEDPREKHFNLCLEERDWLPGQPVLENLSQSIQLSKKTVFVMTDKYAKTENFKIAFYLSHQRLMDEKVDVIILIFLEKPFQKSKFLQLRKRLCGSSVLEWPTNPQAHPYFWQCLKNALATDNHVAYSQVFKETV
Method in brief: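 HEK-Blue hTLR7 cells were seeded at 7.5 × 10^4 cells/well in DMEM with 10% heat-inactivated FBS. Cells received R848 (1 μg/mL) with varied test-compound concentrations for 24 h at 37 °C, 5% CO2. Supernatant SEAP was developed with Quanti-Blue (30 min–1 h, 37 °C) and read at 620 nm. Normalised with R848-only as 100% and untreated as 0% activation. Three biological replicates, each in triplicate.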

[3] = target: T2, mouse TLR9 (Mus musculus, UniProt Q9EQU3); assay: IL-12p40 production in splenocytes from hTLR8tg/TLR7-KO mice, TLR9 agonist 1018; format: cell-based; conditions: 1018 7.1 ug/mL
T2 sequence (Q9EQU3 26-1032): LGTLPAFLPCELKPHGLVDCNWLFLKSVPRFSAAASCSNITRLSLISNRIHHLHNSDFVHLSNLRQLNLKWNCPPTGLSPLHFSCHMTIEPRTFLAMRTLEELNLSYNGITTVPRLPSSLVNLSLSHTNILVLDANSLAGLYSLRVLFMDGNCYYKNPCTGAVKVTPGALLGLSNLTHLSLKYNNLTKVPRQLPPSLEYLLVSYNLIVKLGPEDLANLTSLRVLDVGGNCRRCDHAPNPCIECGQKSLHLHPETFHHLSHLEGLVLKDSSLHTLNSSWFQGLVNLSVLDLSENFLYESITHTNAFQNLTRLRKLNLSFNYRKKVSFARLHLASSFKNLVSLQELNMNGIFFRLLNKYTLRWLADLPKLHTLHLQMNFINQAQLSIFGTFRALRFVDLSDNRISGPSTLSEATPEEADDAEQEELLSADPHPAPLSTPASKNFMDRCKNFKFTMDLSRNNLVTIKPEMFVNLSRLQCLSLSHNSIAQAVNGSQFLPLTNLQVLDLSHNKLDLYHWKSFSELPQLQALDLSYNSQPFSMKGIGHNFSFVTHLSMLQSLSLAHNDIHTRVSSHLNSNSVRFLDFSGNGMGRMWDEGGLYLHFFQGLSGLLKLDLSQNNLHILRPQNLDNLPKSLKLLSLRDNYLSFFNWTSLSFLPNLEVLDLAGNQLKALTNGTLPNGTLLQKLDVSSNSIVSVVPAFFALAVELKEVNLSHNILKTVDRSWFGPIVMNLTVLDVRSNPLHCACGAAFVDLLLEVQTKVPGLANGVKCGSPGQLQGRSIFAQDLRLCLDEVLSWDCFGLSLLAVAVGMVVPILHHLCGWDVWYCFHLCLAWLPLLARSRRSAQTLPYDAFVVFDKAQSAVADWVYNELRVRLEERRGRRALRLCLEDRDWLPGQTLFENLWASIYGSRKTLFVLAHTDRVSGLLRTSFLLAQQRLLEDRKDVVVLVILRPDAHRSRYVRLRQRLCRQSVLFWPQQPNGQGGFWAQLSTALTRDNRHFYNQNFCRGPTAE
Method in brief: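 Splenocytes from female […] mice carrying a human TLR8 transgene, prepared by straining and red-cell lysis. Incubated with a dilution series of test compound plus a constant amount of CpG phosphorothioate DNA oligonucleotide 1018 (TLR9 agonist) for 48 h. IL-12p40 measured in culture supernatants. Curves come from a single spleen.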

[4] = target: ectodomain of human TLR8; conditions: read-out: dissociation constant (Kd), et al., cited from earlier work

| SMILES | reduction of nuclear NF-κB [1] | effect on TLR7 [2] | activity against mouse TLR9 [3] | Kd ([4]; ITC, ectodomain of human TLR8, ref Zhang, 2018) [nM] | Kd ([4]; TLR8 and R848, ref Tanji, 2015) [nM] |
| --- | --- | --- | --- | --- | --- |
| COc1ccc2c(-c3ccc(O)c(C)c3)ccnc2c1 [CU-CPT9a] | significant reduction | not affected below ~μM concentration | no activity | – | – |
| Cc1cc(-c2ccnc3cc(O)ccc23)ccc1O [CU-CPT9b] | – | not affected below ~μM concentration | no activity | 21 | – |
| CCOCc1nc2c(N)nc3ccccc3c2n1CC(C)(C)O [R848, reference compound] | – | – | – | – | 200 |

— PMC6195466 (Cell chemical biology, 2018)
